Measurements collected from several papers.
Each line is one published result; the experiments were not run side by side.
Cell line: NCI-H460
Effect on: cell growth or viability

O=c1[nH]cc(F)c(=O)[nH]1
IC50 (MTT; 48 h): 43.1 µM

C=C(Cl)C(=O)Nc1cc(Nc2nc(Nc3cnn(C)c3)c3sccc3n2)c(OC)cc1N(C)CCN(C)C
IC50 (MTT): 3.22 µM

Oc1ccc(C/C=C(/COCc2ccccc2)c2ccc(OCc3ccccc3)cc2)cc1
IC50 (MTT; 24 h): 27.9 µg/mL

CC(=O)c1ccc(/N=N/c2cc(/C=C/C(=O)O)ccc2O)cc1
IC50 (MTT): > 50 µM

O=c1[nH]cc(F)c(=O)[nH]1
IC50 (MTT; 72 h): 3 µM

C=CC(=O)Nc1cc(Nc2nc(Nc3cnn(C)c3)c3sccc3n2)c(OC)cc1N(C)CCN(C)C
IC50 (MTT): > 50 µM

OCc1ccc2c(c1C#Cc1ccc(O)cc1)C(c1ccc(O)cc1)(c1ccc(O)cc1)c1cc(O)ccc1-2
IC50 (MTT; 48 h): > 50 µM

C=CC(=O)Nc1cc(Nc2nc(N3CCc4sccc4C3)c3cccnc3n2)c(OC)cc1N1CCN(CC)CC1
IC50 (MTT): 0.652 µM

COc1cc(/C=C/Cc2ccc(O)c(OC)c2)ccc1O
IC50 (MTT; 24 h): 17.5 µg/mL

C=CC(=O)Nc1cc(Nc2nc(N3CCc4sccc4C3)c3sccc3n2)c(OC)cc1N1CCN(C)CC1
IC50 (MTT): 0.913 µM

COc1cc([C@@H]2c3cc4c(cc3[C@@H](O[C@@H]3O[C@@H]5CO[C@@H](C)O[C@H]5[C@H](O)[C@H]3O)[C@H]3COC(=O)[C@H]23)OCO4)cc(OC)c1O
IC50 (MTT; 72 h): 0.83 µM

O=C1NC(=NCc2cccs2)S/C1=C\c1ccc2ncccc2c1
IC50: > 10 µM

COc1ccc(C/C=C/c2ccc(O)c(OC)c2)cc1
IC50 (MTT; 24 h): 12.3 µg/mL

COc1cc2oc(-c3ccc(O)cc3)cc(=O)c2c(O)c1OC
IC50 (48 h): 26.2 µM

O=C(O)/C=C/c1ccc(O)cc1
IC50 (MTT): > 50 µM

CC(C)C[C@H](NC(=O)[C@H](Cc1ccccc1)NC(=O)c1cnccn1)B(O)O
IC50 (ATP luminescence): 0.03 µM

COc1cc(CNC(=O)CCCC/C=C/C(C)C)ccc1OCc1cn(-c2ccc(C(F)(F)F)cc2)nn1
IC50 (SRB): 6.65 µM

CCC(=O)Nc1cc(Nc2nc(N3CCc4sccc4C3)c3cccnc3n2)c(OC)cc1N(C)C
IC50 (MTT): 4.95 µM

CCN1CCN(Cc2ccc(Nc3ncc(F)c(-c4cc(F)c5nc(C)n(C(C)C)c5c4)n3)nc2)CC1
IC50 (CCK-8): 0.962 µM

COc1cc(CNC(=O)CCCC/C=C/C(C)C)ccc1OCc1cn(-c2ccc(C#N)cc2)nn1
IC50 (SRB): 5.55 µM

COc1ccc(C/C=C(/CO)c2ccc(OC)cc2)cc1
IC50 (MTT; 24 h): 30.9 µg/mL

O=C(O)/C=C/c1ccc(O)c(O)c1
IC50 (MTT): 3.9 µM

C=CC(=O)Nc1cc(Nc2nccc(-c3cn(C)c4ccccc34)n2)c(OC)cc1N(C)CCN(C)C
IC50 (MTT): 1.97 µM

C(/Cc1ccc(OCc2ccccc2)cc1)=C(\COCc1ccccc1)c1ccc(OCc2ccccc2)cc1
IC50 (MTT; 24 h): 48.3 µg/mL

COc1cc(N(C)CCN(C)C)c(NC(=O)C=C(C)C)cc1Nc1nc(N2CCc3sccc3C2)c2sccc2n1
IC50 (MTT): 0.533 µM

COC/C(=C/Cc1ccc(OC)cc1)c1ccc(OC)cc1
IC50 (MTT; 24 h): 75.4 µg/mL

CC(=O)c1cccc(/N=N/c2cc(/C=C/C(=O)O)ccc2O)c1
IC50 (MTT): > 50 µM

CCC(=O)Nc1cc(Nc2nc(N3CCc4sccc4C3)c3cccnc3n2)c(OC)cc1N1CCN(CC)CC1
IC50 (MTT): 1.16 µM

COc1cc(C/C=C/c2ccc(O)cc2)ccc1O
IC50 (MTT; 24 h): 19.9 µg/mL
